Peptide text beside a SMILES is read from it. * marks the point of attachment. Hydrocinnamoyl = O=C(CCc1ccccc1)*; Myristoyl = CCCCCCCCCCCCCC(=O)*; Undecanoyl = CCCCCCCCCCC(=O)*; Morpholide = C1CN(*)CCO1; NHPh = c1ccc(N*)cc1; NHNH2 = NN*; NHOH = ON*
Organism: Rattus norvegicus
Experiment: Inhibition of rat recombinant Rab geranylgeranyltransferase at 100 uM in presence of canine Rab7 and rat REP1 NBD-FPP based continuous fluorimetric assay
In short: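 Continuous fluorometric assay in 96/384-well format: 3 μM Rab7, 3 μM REP1, 9 μM NBD-FPP and 400 nM RabGGTase, with or without inhibitor. […] IC50 was calculated from three independent measurements.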

Compound	inhibition [%]
CC[C@H](C)[C@H](NC(=O)c1ccc(-c2ccccc2)cc1)C(=O)N[C@@H](C(=O)N[C@@H](CCC(N)=O)C(=O)OCCCl)C(C)C	89
CCCCCCCCCCCOc1ccc(C(=O)N[C@@H](Cc2ccc(O)cc2)C(=O)N[C@@H](Cc2ccc(O)cc2)C(=O)N[C@@H](Cc2ccc(O)cc2)C(=O)NCCCn2ccnc2)cc1	48
CC[C@H](C)[C@H](NC(=O)c1ccc(-c2ccccc2)cc1)C(=O)N[C@@H](C(=O)N[C@@H](CCC(N)=O)C(=O)OC)C(C)C	94
CCCCCCCCCCC(=O)N[C@@H](Cc1c[nH]cn1)C(=O)N[C@@H](Cc1c[nH]cn1)C(=O)N[C@@H](CO)C(=O)NO (Undecanoyl-His-His-Ser-{NHOH})	78
O=C(CNC(=O)[C@H](Cc1c[nH]cn1)NC(=O)c1coc(-c2ccccc2)n1)N[C@@H](Cc1c[nH]c2ccccc12)C(=O)O	69
O=C(CNC(=O)[C@H](Cc1ccc(O)cc1)NC(=O)c1ccc(F)cc1)N[C@@H](Cc1ccc(O)cc1)C(=O)O	90
CC[C@H](C)[C@H](NC(=O)c1ccc(-c2ccccc2)cc1)C(=O)N[C@@H](C(=O)N[C@@H](CCC(N)=O)C(=O)N(C)OC)C(C)C	109
COC(=O)[C@H](Cc1ccccc1)NC(=O)CNC(=O)[C@@H]1CCCN1C(=O)/C=C/c1ccccc1	89
CCCCCCCCCCCOc1ccc(C(=O)N[C@@H](Cc2c[nH]cn2)C(=O)N[C@@H](Cc2ccc(O)cc2)C(=O)N[C@@H](Cc2ccccc2)C(=O)N2CCOCC2)cc1	87
CN(CCc1ccccn1)C(=O)[C@H](Cc1ccc(O)cc1)NC(=O)CCNC(=O)[C@H](Cc1c[nH]cn1)NC(=O)OCc1ccccc1	78
CCCCCCCCCCC(=O)N[C@@H](CC1=NCN=C1)C(=O)N[C@@H](Cc1c[nH]cn1)C(=O)N[C@@H](Cc1ccc(O)cc1)C(=O)Nc1ccccc1N	74
CCCCCCCCCCOc1ccc(C(=O)N[C@@H](Cc2c[nH]cn2)C(=O)N[C@@H](Cc2c[nH]cn2)C(=O)N[C@@H](CO)C(=O)NCCCn2ccnc2)cc1	52
CCCCCCCCCCC(=O)N[C@@H](Cc1ccc(O)cc1)C(=O)N[C@@H](Cc1c[nH]cn1)C(=O)N[C@@H](Cc1c[nH]cn1)C(=O)Nc1ccccn1	64
C[C@H](NC(=O)[C@@H](NC(=O)c1ccc(-c2ccccc2)cc1)[C@@H](C)O)C(=O)N[C@@H](CCC(=O)O)C(=O)NN	89
CCCCCCCCCCC(=O)N[C@@H](Cc1c[nH]cn1)C(=O)N[C@@H](Cc1c[nH]cn1)C(=O)N[C@@H](Cc1ccc(O)cc1)C(=O)NCc1ccccn1	80
CCCCCCCCCCCCCC(=O)N[C@@H](Cc1ccc(O)cc1)C(=O)N[C@@H](Cc1ccc(O)cc1)C(=O)N[C@@H](Cc1ccc(O)cc1)C(=O)N1CCOCC1 (Myristoyl-Tyr-Tyr-Tyr-Morpholide)	95
CCCCCCCCCCCCCC(=O)N[C@@H](Cc1ccc(O)cc1)C(=O)N[C@@H](Cc1ccc(O)cc1)C(=O)N[C@@H](Cc1ccc(O)cc1)C(=O)NC1CCCCC1	93

Compound	inhibition [%]
O=C(N[C@@H](CO)C1=N[C@H](C(=O)O)CO1)c1coc(-c2ccccc2)n1	93
COC(=O)[C@H](Cc1ccc(O)cc1)NC(=O)CCNC(=O)[C@H](Cc1c[nH]cn1)NC(=O)OCc1ccccc1	72
CC(C)(C)Oc1ccc(C[C@H](NC(=O)c2coc(-c3ccccc3)n2)C(=O)NCC(=O)N[C@@H](Cc2cn(C(c3ccccc3)(c3ccccc3)c3ccccc3)cn2)C(=O)O)cc1	94
NCCCC[C@H](NC(=O)CCc1ccccc1)C(=O)N[C@@H](Cc1c[nH]cn1)C(=O)N[C@@H](CO)C(=O)NCc1cccc(F)c1	96
CCCCCCCCCCCOc1ccc(C(=O)N[C@@H](Cc2c[nH]cn2)C(=O)N[C@@H](Cc2ccc(O)cc2)C(=O)N[C@@H](Cc2ccccc2)C(=O)N(C)CCc2ccccn2)cc1	101
CCCCCCCCCCC(=O)N[C@@H](Cc1c[nH]cn1)C(=O)N[C@@H](Cc1ccccc1)C(=O)N[C@@H](Cc1ccc(O)cc1)C(N)=O (Undecanoyl-His-Phe-Tyr-NH2)	45
O=C(CNC(=O)c1csc(-c2ccc(C(F)(F)F)cc2)n1)N[C@@H](Cc1ccccc1)C(=O)N[C@@H](Cc1c[nH]cn1)C(=O)O	137
O=C(N[C@@H](CO)C(=O)N[C@@H](Cc1ccccc1)C(=O)N[C@@H](CO)C(=O)OCCCl)C(Br)C(Br)c1ccc(F)cc1 (some centres undefined)	98
CC(C)(C)Oc1ccc(C[C@H](NC(=O)CNC(=O)[C@H](Cc2cn(C(c3ccccc3)(c3ccccc3)c3ccccc3)cn2)NC(=O)c2coc(-c3ccccc3)n2)C(=O)O)cc1	80
CCCCCCCCCCCC(=O)N[C@@H](Cc1c[nH]cn1)C(=O)N[C@@H](Cc1c[nH]cn1)C(=O)N[C@@H](Cc1ccc(O)cc1)C(=O)NCCCn1ccnc1	124
C[C@H](NC(=O)[C@@H](NC(=O)c1ccc(-c2ccccc2)cc1)[C@@H](C)O)C(=O)N[C@@H](CCC(=O)O)C(N)=O	82
C[C@H](NC(=O)[C@@H](NC(=O)c1ccc(-c2ccccc2)cc1)[C@@H](C)O)C(=O)N[C@@H](CCC(=O)O)C(=O)OCCCCO	101
CCCCCCCCCCC(=O)N[C@@H](Cc1c[nH]cn1)C(=O)N[C@@H](Cc1c[nH]cn1)C(=O)N[C@@H](CO)C(=O)NCCCCN	75
NNC(=O)[C@H](CO)NC(=O)CNC(=O)[C@H](CO)NC(=O)CCc1ccccc1 (Hydrocinnamoyl-Ser-Gly-Ser-NHNH2)	94
CCC/C=C\c1ccccc1/C=C/C(=O)N[C@H](Cc1ccc(O)cc1)C(=O)N(C)[C@@H](Cc1ccc(OC)cc1)C(=O)N(C)[C@@H](Cc1ccccc1)C(=O)OCc1cnc(C)s1	97
CCCCCCCCCCC(=O)N[C@@H](Cc1ccc(O)cc1)C(=O)N[C@@H](Cc1c[nH]cn1)C(=O)N[C@@H](Cc1c[nH]cn1)C(=O)NCCCn1ccnc1	59
O=C(CCc1ccc(F)cc1)N[C@@H](Cc1ccc(O)cc1)C(=O)NCC(=O)N[C@@H](Cc1ccc(O)cc1)C(=O)NC1CCCCC1	88

Results, then the compound that gave them:

inhibition [%]	Compound
79	COC(=O)[C@H](Cc1ccc(O)cc1)NC(=O)CNC(=O)[C@H](C)NC(=O)/C=C/c1ccc(F)cc1
71	O=C(CNC(=O)c1csc(-c2ccccc2)n1)N[C@@H](Cc1ccccc1)C(=O)N[C@@H](Cc1cn(C(c2ccccc2)(c2ccccc2)c2ccccc2)cn1)C(=O)O
100	C[C@@H](NC(=O)CCc1ccccc1)C(=O)N[C@@H](Cc1ccccc1)C(=O)N[C@@H](CCC(=O)O)C(=O)Nc1cccc(Br)n1
81	O=C(N[C@@H](CO)C(=O)N[C@@H](Cc1ccccc1)C(=O)N[C@@H](CO)C(=O)Nc1ccccc1)C(Br)C(Br)c1ccc(F)cc1 (some centres undefined)
90	O=C(CCc1ccccc1)N[C@@H](CO)C(=O)N[C@@H](Cc1ccccc1)C(=O)N[C@@H](CO)C(=O)NC1CCCCC1
65	O=C(CNC(=O)[C@H](Cc1ccc(O)cc1)NC(=O)c1coc(-c2ccccc2)n1)N[C@@H](Cc1ccccc1)C(=O)O
81	CC(C)C[C@H](NC(=O)[C@H](COC(C)(C)C)NC(=O)[C@H](Cc1ccccc1)NC(=O)c1ccc(-c2ccccc2)cc1)C(=O)O
95	CC(C)C[C@H](NC(=O)[C@H](CO)NC(=O)[C@H](Cc1ccccc1)NC(=O)/C=C/c1ccc(F)cc1)C(=O)NNc1ccccc1
59	CCC/C=C/c1cccc(/C=C/C(=O)N[C@H](Cc2cnc[nH]2)C(=O)N[C@@H](Cc2ccc(O)cc2)C(=O)N[C@@H](Cc2ccccc2)C(=O)O)c1
93	CCCCCCCCCCCOc1ccc(C(=O)N[C@@H](Cc2cnc[nH]2)C(=O)N[C@@H](Cc2ccc(O)cc2)C(=O)N[C@@H](Cc2ccccc2)C(=O)NCC(O)CO)cc1 (some centres undefined)
47	COc1ccc(C[C@@H](C(=O)N(C)[C@@H](Cc2ccccc2)C(=O)OCC(=O)O)N(C)C(=O)[C@@H](Cc2ccc(O)cc2)NC(=O)CCc2ccccc2)cc1
104	CC(C)C[C@H](NC(=O)/C=C/c1ccccc1)C(=O)N[C@@H](Cc1ccccc1)C(=O)N[C@@H](Cc1ccccc1)C(=O)Nc1ccc([N+](=O)[O-])cc1Cl
89	O=C(CCc1ccccc1)N[C@@H](CO)C(=O)N[C@@H](Cc1ccccc1)C(=O)N[C@@H](CO)C(=O)Nc1ccccc1 (Hydrocinnamoyl-Ser-Phe-Ser-NHPh)
91	C[C@@H](O)[C@H](NC(=O)/C=C/c1ccccc1)C(=O)N[C@@H](Cc1ccccc1)C(=O)N[C@@H](CCC(N)=O)C(=O)Nc1ccc(F)c(Cl)c1
15	O=C(N[C@@H](Cc1c[nH]cn1)C(=O)N[C@@H](Cc1ccc(O)cc1)C(=O)N[C@@H](Cc1ccccc1)C(=O)O)OCc1ccccc1OCc1ccccc1
95	O=C(CCc1ccccc1)N[C@@H](CO)C(=O)N[C@@H](Cc1ccccc1)C(=O)N[C@@H](CO)C(=O)O (Hydrocinnamoyl-Ser-Phe-Ser-OH)
37	CCCCCc1ccccc1CCC(=O)N[C@H](Cc1cnc[nH]1)C(=O)N[C@@H](Cc1ccc(O)cc1)C(=O)N[C@@H](Cc1ccccc1)C(=O)O
90	NC(=O)CC[C@H](NC(=O)[C@H](Cc1ccccc1)NC(=O)[C@H](CO)NC(=O)CCc1ccccc1)C(=O)Nc1ccccc1 (Hydrocinnamoyl-Ser-Phe-Gln-NHPh)
88	CC(C)C[C@H](NC(=O)[C@H](COC(C)(C)C)NC(=O)[C@H](Cc1ccccc1)NC(=O)CCc1ccccc1)C(=O)O
80	CC(C)CCNC(=O)[C@H](Cc1ccccc1)NC(=O)CNC(=O)[C@@H]1CCCN1C(=O)/C=C/c1ccccc1
80	CC(C)C[C@H](NC(=O)[C@H](CO)NC(=O)[C@H](Cc1ccccc1)NC(=O)CCc1ccccc1)C(=O)O
93	CC(C)C[C@H](NC(=O)/C=C/c1ccccc1)C(=O)N[C@@H](Cc1ccccc1)C(=O)N[C@@H](Cc1ccccc1)C(=O)Nc1ccc(F)cc1F
53	O=C(N[C@@H](Cc1c[nH]cn1)C(=O)N[C@@H](Cc1ccc(O)cc1)C(=O)N[C@@H](Cc1ccccc1)C(=O)O)OCc1ccc(OCc2ccccc2)cc1
83	C[C@H](NC(=O)c1coc(-c2ccccc2)n1)C(=O)NCC(=O)N[C@@H](Cc1ccc(O)cc1)C(=O)Nc1ccc(F)cc1F
98	O=C(CNC(=O)[C@H](Cc1ccc(O)cc1)NC(=O)c1ccc(F)cc1)N[C@@H](Cc1ccc(O)cc1)C(=O)Nc1ccc(F)cc1F

From ChEMBL document CHEMBL1153722, “Design, synthesis, and characterization of peptide-based rab geranylgeranyl transferase inhibitors” (J Med Chem, 2009)
